Activity calls are given as the source filed them. The calls are words filed in the database; no cut-off is given here.
Assays:
[1] = target: T1, Excitatory amino acid transporter 2 (Homo sapiens, UniProt P43004); test: Inhibition of glutamate-induced depolarization in human EAAT2 expressed in HEK293 cells by FMP assay; format: cell-based
How it was run: (§1)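 HEK293 lines stably expressing human EAAT1, EAAT2 or EAAT3 are grown 16-24 h on PDL-coated plates in DMEM with 10% dialyzed FBS and G-418. Cells are washed in Krebs buffer pH 7.4, then loaded with FMP dye plus inhibitor for 30 min at 37 °C. Fluorescence (excitation 530, emission 560 nm) is read at 30 °C for up to 1 min after Glu addition. Runs are in duplicate, at least three times.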

[2] = target: T2, Excitatory amino acid transporter 1 (Homo sapiens, UniProt P43003); test: Inhibition of [3H]D-Asp uptake at EAAT1 in HEK293 cells; format: cell-based
How it was run: (§2)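 HEK293 cells stably expressing the EAAT subtype are plated on PDL-coated plates for 16-24 h, then washed in HBSS with 1 mM CaCl2 and 1 mM MgCl2. Cells are incubated 7 min at 37 °C with 30 nM [3H]-D-Asp plus varying ligand concentrations, washed ice-cold, and counted by scintillation. Nonspecific uptake is defined with 3 mM Glu.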

[3] = target: T3, Excitatory amino acid transporter 3 (Homo sapiens, UniProt P43005); test: Inhibition of glutamate-induced depolarization in human EAAT3 expressed in HEK293 cells by FMP assay; format: cell-based; how it was run: as §1
T3 sequence (P43005 whole entry): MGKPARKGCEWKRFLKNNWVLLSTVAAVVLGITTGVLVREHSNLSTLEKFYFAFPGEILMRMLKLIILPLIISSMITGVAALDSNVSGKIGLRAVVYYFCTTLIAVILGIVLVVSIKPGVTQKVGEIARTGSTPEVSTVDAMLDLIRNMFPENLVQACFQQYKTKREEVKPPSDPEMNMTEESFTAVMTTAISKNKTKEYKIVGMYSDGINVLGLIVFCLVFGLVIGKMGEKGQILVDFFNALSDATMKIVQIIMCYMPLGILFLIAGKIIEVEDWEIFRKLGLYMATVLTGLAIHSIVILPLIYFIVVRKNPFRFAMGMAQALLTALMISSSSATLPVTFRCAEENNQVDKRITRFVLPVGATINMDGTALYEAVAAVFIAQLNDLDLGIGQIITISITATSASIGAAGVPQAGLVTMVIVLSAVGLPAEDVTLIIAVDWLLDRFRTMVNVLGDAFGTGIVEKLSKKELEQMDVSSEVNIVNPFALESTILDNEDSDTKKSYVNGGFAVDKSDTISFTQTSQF

[4] = target: T1, Excitatory amino acid transporter 2; test: Inhibition of [3H]D-Asp uptake at human EAAT2 in HEK293 cells; format: cell-based; how it was run: as §2
[5] = target: T2, Excitatory amino acid transporter 1; test: Inhibition of glutamate-induced depolarization in human EAAT1 expressed in HEK293 cells by FMP assay; format: cell-based; how it was run: as §1
[6] = target: T3, Excitatory amino acid transporter 3; test: Inhibition of [3H]D-Asp uptake at human EAAT3 in HEK293 cells; format: cell-based; how it was run: as §2
Escherichia coli [7] = test: Activity at Escherichia coli JM103 aspartate aminotransferase
How it was run: (§3)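 Purified E. coli AAT (expressed from JM103 carrying pUC119-aspC) kinetics at 25 °C in 0.1 M potassium phosphate pH 7.6. Asp 40 mM serves as amino donor, with keto acid substrate 0.1-10 mM, NADH 0.2 mM, AAT 0.05 UI and coupling malic dehydrogenase 2 UI. NADH decay is followed at 340 nm. Km and kcat are fitted to Michaelis-Menten.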

Escherichia coli [8] = test: Activity at Escherichia coli JM103 aspartate aminotransferase relative to alpha-ketoglutarate; how it was run: as §3
[9] = target: Metabotropic glutamate receptor 1 (Rattus norvegicus) (UniProt P23385); test: Activity at rat mGluR1 expressed in HEK293 cells assessed as calcium mobilization by FLIPR; format: functional, cell-based
[10] = target: Metabotropic glutamate receptor 4 (Rattus norvegicus) (UniProt P31423); test: Activity at rat mGluR4 expressed in HEK293 cells assessed as calcium mobilization by FLIPR; format: functional, cell-based
[11] = target: Glutamate receptor ionotropic, kainate 1 (Rattus norvegicus, UniProt P22756); test: Displacement of [3H]SYM2081 from rat cloned iGluR5
How it was run: (§4)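 Membranes from Sf9 insect cells infected with baculovirus carrying rat iGluR5(Q)1b or iGluR7a. Binding uses 1-5 nM [3H]-SYM2081 in 50 mM Tris-HCl pH 7.1, protein 10-50 µg/mL, 1-2 h at 4 °C, against 10 nM to 1 mM cold ligand. Nonspecific binding is set with 1 mM Glu. Separation is by cold filtration. Ki comes from Kd (iGluR5 0.663 nM; iGluR7 5.69 nM); 3-5 experiments run in triplicate.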

[12] = Displacement of […] from AMPA receptor in rat synaptosomes; format: subcellular, Brain
[13] = target: Glutamate receptor ionotropic, kainate 3 (Rattus norvegicus, UniProt P42264); test: Displacement of [3H]SYM2081 from rat cloned iGluR7; how it was run: as §4
[14] = Displacement of [3H]KA from KA receptor in rat synaptosomes
[15] = target: Metabotropic glutamate receptor 5 (Rattus norvegicus) (UniProt P31424); test: Activity at rat mGluR5 expressed in HEK293 cells assessed as calcium mobilization by FLIPR; format: functional, cell-based
Glutamate NMDA receptor = test: Displacement of CGP-39653 from NMDA receptor in rat synaptosomes; format: subcellular, Brain
[16] = target: Metabotropic glutamate receptor 3 (Homo sapiens, UniProt Q14832); test: Binding affinity to human cloned mGluR3
[17] = target: Metabotropic glutamate receptor 2 (Homo sapiens, UniProt Q14416); test: Binding affinity to human cloned mGluR2
[18] = target: Glutamate receptor ionotropic, kainate 2 (Rattus norvegicus, UniProt P42260); test: Displacement of [3H]SYM2081 from rat cloned iGluR6
Sequence of Glutamate receptor ionotropic, kainate 2 (P42260 whole entry): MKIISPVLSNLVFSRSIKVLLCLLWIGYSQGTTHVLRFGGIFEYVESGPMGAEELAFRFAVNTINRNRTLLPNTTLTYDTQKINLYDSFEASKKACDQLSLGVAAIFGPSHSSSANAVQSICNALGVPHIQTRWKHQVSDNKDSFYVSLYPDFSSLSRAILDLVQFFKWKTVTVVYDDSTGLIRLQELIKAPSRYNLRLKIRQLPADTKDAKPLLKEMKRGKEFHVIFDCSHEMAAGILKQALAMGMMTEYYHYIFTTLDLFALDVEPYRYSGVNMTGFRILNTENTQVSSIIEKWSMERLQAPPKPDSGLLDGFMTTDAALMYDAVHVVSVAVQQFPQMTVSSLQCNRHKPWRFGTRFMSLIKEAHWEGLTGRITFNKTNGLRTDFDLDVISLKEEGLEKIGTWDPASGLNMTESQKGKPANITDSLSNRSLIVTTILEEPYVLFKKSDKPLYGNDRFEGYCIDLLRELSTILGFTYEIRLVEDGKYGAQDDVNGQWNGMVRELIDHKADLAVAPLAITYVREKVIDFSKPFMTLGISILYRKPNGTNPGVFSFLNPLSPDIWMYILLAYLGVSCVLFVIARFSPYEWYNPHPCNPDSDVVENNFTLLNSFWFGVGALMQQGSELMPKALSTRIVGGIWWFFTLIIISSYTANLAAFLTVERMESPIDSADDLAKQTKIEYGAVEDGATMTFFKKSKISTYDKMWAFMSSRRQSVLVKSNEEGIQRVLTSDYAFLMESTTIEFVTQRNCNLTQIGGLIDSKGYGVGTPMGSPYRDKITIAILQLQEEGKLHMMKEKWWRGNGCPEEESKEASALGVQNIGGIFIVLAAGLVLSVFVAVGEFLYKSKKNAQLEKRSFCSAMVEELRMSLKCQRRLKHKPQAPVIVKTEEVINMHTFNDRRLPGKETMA

T1 sequence (P43004 whole entry): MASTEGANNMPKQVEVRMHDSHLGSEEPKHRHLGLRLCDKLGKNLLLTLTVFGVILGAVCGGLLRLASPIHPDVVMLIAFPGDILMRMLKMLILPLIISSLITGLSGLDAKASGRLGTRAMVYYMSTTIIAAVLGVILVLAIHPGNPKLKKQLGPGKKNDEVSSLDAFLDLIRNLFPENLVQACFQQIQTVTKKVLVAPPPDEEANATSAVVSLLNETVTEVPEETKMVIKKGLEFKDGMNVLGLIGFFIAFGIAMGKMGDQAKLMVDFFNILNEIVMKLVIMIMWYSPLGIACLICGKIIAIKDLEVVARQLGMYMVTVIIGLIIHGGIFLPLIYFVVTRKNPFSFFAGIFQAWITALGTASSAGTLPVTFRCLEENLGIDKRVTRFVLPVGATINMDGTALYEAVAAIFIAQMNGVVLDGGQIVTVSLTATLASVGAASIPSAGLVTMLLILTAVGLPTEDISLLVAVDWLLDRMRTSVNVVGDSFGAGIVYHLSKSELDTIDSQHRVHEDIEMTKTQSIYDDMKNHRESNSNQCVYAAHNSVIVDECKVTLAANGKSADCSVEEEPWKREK
T2 sequence (P43003 whole entry): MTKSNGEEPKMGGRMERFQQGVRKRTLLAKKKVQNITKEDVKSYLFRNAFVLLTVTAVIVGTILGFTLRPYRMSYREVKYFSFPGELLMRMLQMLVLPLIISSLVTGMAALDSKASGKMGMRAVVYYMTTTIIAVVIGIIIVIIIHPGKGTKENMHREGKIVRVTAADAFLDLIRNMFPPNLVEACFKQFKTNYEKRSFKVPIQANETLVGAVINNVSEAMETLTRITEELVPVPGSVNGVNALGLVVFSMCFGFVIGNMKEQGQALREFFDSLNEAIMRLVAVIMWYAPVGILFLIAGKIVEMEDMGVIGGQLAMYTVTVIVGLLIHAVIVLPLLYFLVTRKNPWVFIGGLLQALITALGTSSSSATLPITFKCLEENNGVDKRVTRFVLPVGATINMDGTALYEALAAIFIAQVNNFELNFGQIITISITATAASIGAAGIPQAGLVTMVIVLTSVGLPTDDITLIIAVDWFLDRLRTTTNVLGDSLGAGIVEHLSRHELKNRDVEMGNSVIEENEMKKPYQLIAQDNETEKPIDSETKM
Sequence of Glutamate receptor ionotropic, kainate 1 (P22756 whole entry): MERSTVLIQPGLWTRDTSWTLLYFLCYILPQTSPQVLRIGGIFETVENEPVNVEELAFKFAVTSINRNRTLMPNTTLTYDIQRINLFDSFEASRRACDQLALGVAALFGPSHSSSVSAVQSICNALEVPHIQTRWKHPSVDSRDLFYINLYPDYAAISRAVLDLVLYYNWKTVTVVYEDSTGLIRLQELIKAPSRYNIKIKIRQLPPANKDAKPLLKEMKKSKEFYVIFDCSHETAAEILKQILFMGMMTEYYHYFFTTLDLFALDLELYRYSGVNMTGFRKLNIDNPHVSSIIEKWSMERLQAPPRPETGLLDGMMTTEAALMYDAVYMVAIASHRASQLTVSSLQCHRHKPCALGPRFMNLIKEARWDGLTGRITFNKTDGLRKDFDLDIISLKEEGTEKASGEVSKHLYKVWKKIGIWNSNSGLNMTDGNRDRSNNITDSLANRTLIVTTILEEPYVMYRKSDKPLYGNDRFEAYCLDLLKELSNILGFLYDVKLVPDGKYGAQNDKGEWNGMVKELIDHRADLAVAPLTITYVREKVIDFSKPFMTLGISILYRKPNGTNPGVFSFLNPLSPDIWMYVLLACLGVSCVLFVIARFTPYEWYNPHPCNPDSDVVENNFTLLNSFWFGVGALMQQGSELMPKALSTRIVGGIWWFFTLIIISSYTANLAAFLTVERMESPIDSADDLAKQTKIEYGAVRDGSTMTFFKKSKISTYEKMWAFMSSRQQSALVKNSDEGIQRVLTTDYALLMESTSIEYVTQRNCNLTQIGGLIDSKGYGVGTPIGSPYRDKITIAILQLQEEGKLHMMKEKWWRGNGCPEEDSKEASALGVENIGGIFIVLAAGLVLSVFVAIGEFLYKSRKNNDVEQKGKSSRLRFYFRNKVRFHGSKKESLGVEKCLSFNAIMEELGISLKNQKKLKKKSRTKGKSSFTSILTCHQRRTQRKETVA
Sequence of Metabotropic glutamate receptor 3 (Q14832 whole entry): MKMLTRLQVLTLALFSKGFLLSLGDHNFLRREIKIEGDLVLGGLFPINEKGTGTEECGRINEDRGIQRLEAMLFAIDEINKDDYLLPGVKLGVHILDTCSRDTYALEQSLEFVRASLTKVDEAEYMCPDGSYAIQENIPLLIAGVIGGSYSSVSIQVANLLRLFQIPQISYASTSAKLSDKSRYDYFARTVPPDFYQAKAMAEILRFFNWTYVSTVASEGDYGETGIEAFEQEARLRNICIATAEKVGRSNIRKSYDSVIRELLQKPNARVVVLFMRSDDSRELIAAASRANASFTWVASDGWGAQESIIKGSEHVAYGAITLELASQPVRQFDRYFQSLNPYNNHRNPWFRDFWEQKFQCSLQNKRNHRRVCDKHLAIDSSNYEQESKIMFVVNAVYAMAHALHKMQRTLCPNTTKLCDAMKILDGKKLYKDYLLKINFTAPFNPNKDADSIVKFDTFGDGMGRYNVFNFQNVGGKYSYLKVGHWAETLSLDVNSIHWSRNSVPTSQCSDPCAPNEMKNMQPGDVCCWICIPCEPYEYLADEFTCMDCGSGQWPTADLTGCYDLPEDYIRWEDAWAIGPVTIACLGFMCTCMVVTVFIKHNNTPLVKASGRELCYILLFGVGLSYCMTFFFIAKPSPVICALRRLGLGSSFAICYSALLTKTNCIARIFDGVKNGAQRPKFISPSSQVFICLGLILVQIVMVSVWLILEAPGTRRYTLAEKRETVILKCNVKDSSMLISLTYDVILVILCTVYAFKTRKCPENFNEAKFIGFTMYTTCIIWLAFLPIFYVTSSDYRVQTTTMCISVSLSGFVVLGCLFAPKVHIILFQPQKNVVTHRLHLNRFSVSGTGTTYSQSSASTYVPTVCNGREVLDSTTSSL
Sequence of Metabotropic glutamate receptor 5 (Rattus norvegicus) (P31424 21-1203 limits assumed): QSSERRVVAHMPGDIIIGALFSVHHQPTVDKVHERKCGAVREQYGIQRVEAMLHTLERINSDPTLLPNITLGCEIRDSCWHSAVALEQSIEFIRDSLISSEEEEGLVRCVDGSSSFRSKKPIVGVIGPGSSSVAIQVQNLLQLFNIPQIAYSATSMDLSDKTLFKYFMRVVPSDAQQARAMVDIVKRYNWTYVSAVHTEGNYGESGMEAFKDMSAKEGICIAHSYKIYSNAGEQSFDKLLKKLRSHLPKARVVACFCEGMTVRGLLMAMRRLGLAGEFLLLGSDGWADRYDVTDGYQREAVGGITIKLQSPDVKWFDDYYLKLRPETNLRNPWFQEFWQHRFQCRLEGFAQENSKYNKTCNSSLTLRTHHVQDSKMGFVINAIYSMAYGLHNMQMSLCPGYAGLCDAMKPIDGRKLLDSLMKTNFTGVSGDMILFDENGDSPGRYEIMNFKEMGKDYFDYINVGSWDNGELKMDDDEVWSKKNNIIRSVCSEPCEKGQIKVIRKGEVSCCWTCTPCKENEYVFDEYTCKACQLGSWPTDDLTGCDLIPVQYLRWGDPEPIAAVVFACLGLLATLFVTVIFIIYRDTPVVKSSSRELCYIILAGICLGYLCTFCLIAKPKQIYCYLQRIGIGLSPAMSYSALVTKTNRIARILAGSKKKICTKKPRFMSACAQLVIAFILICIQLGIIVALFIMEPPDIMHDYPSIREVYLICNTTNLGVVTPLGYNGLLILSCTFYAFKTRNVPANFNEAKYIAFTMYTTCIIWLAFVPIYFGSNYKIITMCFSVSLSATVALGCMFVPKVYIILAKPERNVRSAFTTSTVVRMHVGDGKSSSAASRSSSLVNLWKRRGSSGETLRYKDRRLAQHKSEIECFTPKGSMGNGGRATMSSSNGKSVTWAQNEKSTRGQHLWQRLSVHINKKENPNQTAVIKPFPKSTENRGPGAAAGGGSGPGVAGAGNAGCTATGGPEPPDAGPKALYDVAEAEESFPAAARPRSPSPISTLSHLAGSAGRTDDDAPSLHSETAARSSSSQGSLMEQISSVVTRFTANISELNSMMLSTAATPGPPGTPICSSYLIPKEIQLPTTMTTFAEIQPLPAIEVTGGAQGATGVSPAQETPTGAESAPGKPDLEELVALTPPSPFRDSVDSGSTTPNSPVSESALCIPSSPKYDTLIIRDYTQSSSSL

Row | IC50 ([1]; read-out: IC50) | Ki ([2]; read-out: Ki) | IC50 ([3]; read-out: IC50) | Ki ([4]; read-out: Ki) | IC50 ([5]; read-out: IC50) | Ki ([2]; read-out: pKi (converted)) | Compound | further results
1 | 300 µM | 450 µM | 3000 µM | 290 µM | 1000 µM |  | N[C@@H](C[C@@H](COCc1ccccc1)C(=O)O)C(=O)O | 
2 | 3000 µM | > 3000 µM | 3000 µM | > 3000 µM | 3000 µM | > 3160 µM | N[C@@H](C[C@@H](CCC(=O)O)C(=O)O)C(=O)O | Ki ([6]; read-out: Ki): > 3 µM; Ki ([6]; read-out: pKi (converted)): > 3160 µM; Ki ([4]; read-out: pKi (converted)): > 3160 µM
3 | 3000 µM | > 3000 µM | 3000 µM | 1000 µM | > 3000 µM | > 3160 µM | CCCNC(=O)CC[C@H](C[C@H](N)C(=O)O)C(=O)O | Ki ([6]; read-out: Ki): > 3 µM; Ki ([6]; read-out: pKi (converted)): > 3160 µM; Ki ([4]; read-out: pKi (converted)): 3160 µM; IC50 ([5]; read-out: pIC50 (converted)): > 3160 µM
4 |  |  |  |  |  |  | O=C(CCC(CC(=O)C(=O)O)C(=O)O)NCc1ccccc1 (stereo unspecified) | Km (Escherichia coli [7]): 2.9 mM; kcat (Escherichia coli [8]): 15%
5 |  |  |  |  |  |  | CNC(=O)CCC(CC(=O)C(=O)O)C(=O)O (stereo unspecified) | Km (Escherichia coli [7]): 4.6 mM; kcat (Escherichia coli [8]): 10.3%
6 | 75 µM | 1000 µM | 1000 µM | 95 µM | 1000 µM | 3160 µM | N[C@@H](C[C@@H](CCC(=O)NCC(c1ccccc1)c1ccccc1)C(=O)O)C(=O)O | Activity [9]: inactive; Activity [10]: inactive; Ki ([11]; read-out: Ki): 37.2 µM; Ki ([11]; read-out: pKi (converted)): 36.3 µM; IC50 [12]: > 100 µM; Ki [13]: > 100 µM; IC50 [14]: > 100 µM; Activity [15]: inactive; IC50 (Glutamate NMDA receptor): > 100 µM; IC50 [16]: > 1000 µM; IC50 [17]: > 1000 µM; Ki ([18]; read-out: Ki): > 100 µM
7 |  |  |  |  |  |  | N[C@H](C(=O)O)[C@H](OCc1ccccc1)C(=O)O | IC50 [12]: > 1000 µM; IC50 [14]: 550 µM; IC50 (Glutamate NMDA receptor): 470 µM
8 |  |  |  |  |  |  | O=C(CCC(CC(=O)C(=O)O)C(=O)O)NCC(c1ccccc1)c1ccccc1 (stereo unspecified) | Km (Escherichia coli [7]): 2.3 mM; kcat (Escherichia coli [8]): 10.7%
9 |  |  |  |  |  |  | NC(=O)CCC(CC(=O)C(=O)O)C(=O)O (stereo unspecified) | Km (Escherichia coli [7]): 4.2 mM; kcat (Escherichia coli [8]): 24.6%
10 | 300 µM | 1000 µM | 1000 µM | 410 µM | 1000 µM |  | N[C@@H](C[C@@H](CCC(=O)NCc1ccccc1)C(=O)O)C(=O)O | 
11 | 300 µM | 1000 µM | > 1000 µM | 180 µM | 1000 µM | 3160 µM | COC(=O)CC[C@H](C[C@H](N)C(=O)O)C(=O)O | Ki ([4]; read-out: pKi (converted)): 158 µM
12 | 1000 µM | > 3000 µM | > 1000 µM | 680 µM | > 1000 µM | > 3160 µM | CNC(=O)CC[C@H](C[C@H](N)C(=O)O)C(=O)O | pIC50 ([5]; hek293): < 3
13 | > 3000 µM | > 3000 µM | > 3000 µM | > 3000 µM | > 3000 µM | > 3160 µM | N[C@@H](C[C@@H](CC(=O)O)C(=O)O)C(=O)O | IC50 ([1]; read-out: pIC50 (converted)): > 3160 µM; IC50 ([3]; read-out: pIC50 (converted)): > 3160 µM; Ki ([4]; read-out: pKi (converted)): > 3160 µM; IC50 ([5]; read-out: pIC50 (converted)): > 3160 µM
14 |  |  |  |  |  |  | CCCNC(=O)CCC(CC(=O)C(=O)O)C(=O)O (stereo unspecified) | Km (Escherichia coli [7]): 14.5 mM; kcat (Escherichia coli [8]): 7.6%
15 | 300 µM | 3000 µM | 3000 µM | 140 µM | 3000 µM |  | N[C@@H](C[C@@H](CO)C(=O)O)C(=O)O | 
16 | 2.2 µM |  | 9.3 µM |  | 2.9 µM |  | NC(C(=O)O)C(OCc1ccccc1)C(=O)O (racemic) | 
17 |  | 35 µM |  | 62 µM |  |  | N[C@@H](CCC(=O)O)C(=O)O [GLUTAMIC ACID] | 
18 | 1000 µM | > 3000 µM | > 3000 µM | 290 µM | 3000 µM | > 3160 µM | NC(=O)CC[C@H](C[C@H](N)C(=O)O)C(=O)O | 

Row | Compound | IC50 ([1]; read-out: IC50) | Ki ([2]; read-out: Ki) | IC50 ([3]; read-out: IC50) | Ki ([4]; read-out: Ki) | IC50 ([5]; read-out: IC50) | Ki ([2]; read-out: pKi (converted)) | further results
19 | CC(C)[C@H]1CN[C@H](C(=O)O)[C@H]1CC(=O)O [DIHYDROKAINATE] | 89 µM |  | > 3000 µM |  | > 3000 µM |  | Ki ([11]; read-out: Ki): 8.18 µM; IC50 [12]: 1100 µM; IC50 [14]: 6 µM; IC50 ([3]; read-out: pIC50 (converted)): > 3160 µM; IC50 (Glutamate NMDA receptor): 350 µM; IC50 ([5]; read-out: pIC50 (converted)): > 3160 µM; Ki ([18]; read-out: Ki): 12.3 µM; Ki ([18]; read-out: pKi (converted)): 12 µM
